Test results taken from ChEMBL document CHEMBL4387704, “Design, synthesis and biological evaluation of novel isoindolinone derivatives as potent histone deacetylase inhibitors” (Eur J Med Chem, 2019).
Calls of active or inactive are those of the source. No cut-off for these calls is given here.

Experiments:
DU-145 = test: Growth inhibition of human DU145 cells assessed as cell growth inhibition at 10 uM incubated for 48 hrs by sulforhodamine B assay; type: functional; details: DU-145, 48 h, read-out: GI
SF-295 = test: Growth inhibition of human SF295 cells assessed as cell growth inhibition at 10 uM incubated for 48 hrs by sulforhodamine B assay; type: functional; details: SF-295, 48 h, read-out: GI
[1] = AUC (0 to infinity) in Sprague-Dawley rat at 1 mg/kg, iv by LC-MS/MS analysis; type: ADME, organism-based; design: dose 1 mg/kg, route intravenous, time infinity; details: in vivo
In short: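 Male SD rats, 199-214 g, three per route. Single iv dose of 1 mg/kg or oral dose of 10 mg/kg. About 200 μL blood drawn from the jugular vein into heparinized tubes at set times, then spun to plasma. 30 μL plasma precipitated with CH3CN containing verapamil and glibenclamide as internal standards. Plasma drug level measured by LC-MS/MS.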

TK-10 = test: Growth inhibition of human TK10 cells assessed as cell growth inhibition at 10 uM incubated for 48 hrs by sulforhodamine B assay; type: functional; details: TK-10, 48 h, read-out: GI
HCT-116 [2] = test: Growth inhibition of human HCT116 cells assessed as cell growth inhibition at 10 uM incubated for 48 hrs by sulforhodamine B assay; type: functional; details: HCT-116, 48 h, read-out: GI
[3] = AUC (0 to t) in Sprague-Dawley rat at 10 mg/kg, po by LC-MS/MS analysis; type: ADME, organism-based; details: in vivo
[4] = biological target: Histone deacetylase 4 (Homo sapiens) (UniProt P56524); test: Inhibition of HDAC4 (unknown origin) using Fluor de Lys substrate by fluorescence assay relative to control
Histone deacetylase 4 (Homo sapiens), sequence (P56524 whole entry, canonical isoform): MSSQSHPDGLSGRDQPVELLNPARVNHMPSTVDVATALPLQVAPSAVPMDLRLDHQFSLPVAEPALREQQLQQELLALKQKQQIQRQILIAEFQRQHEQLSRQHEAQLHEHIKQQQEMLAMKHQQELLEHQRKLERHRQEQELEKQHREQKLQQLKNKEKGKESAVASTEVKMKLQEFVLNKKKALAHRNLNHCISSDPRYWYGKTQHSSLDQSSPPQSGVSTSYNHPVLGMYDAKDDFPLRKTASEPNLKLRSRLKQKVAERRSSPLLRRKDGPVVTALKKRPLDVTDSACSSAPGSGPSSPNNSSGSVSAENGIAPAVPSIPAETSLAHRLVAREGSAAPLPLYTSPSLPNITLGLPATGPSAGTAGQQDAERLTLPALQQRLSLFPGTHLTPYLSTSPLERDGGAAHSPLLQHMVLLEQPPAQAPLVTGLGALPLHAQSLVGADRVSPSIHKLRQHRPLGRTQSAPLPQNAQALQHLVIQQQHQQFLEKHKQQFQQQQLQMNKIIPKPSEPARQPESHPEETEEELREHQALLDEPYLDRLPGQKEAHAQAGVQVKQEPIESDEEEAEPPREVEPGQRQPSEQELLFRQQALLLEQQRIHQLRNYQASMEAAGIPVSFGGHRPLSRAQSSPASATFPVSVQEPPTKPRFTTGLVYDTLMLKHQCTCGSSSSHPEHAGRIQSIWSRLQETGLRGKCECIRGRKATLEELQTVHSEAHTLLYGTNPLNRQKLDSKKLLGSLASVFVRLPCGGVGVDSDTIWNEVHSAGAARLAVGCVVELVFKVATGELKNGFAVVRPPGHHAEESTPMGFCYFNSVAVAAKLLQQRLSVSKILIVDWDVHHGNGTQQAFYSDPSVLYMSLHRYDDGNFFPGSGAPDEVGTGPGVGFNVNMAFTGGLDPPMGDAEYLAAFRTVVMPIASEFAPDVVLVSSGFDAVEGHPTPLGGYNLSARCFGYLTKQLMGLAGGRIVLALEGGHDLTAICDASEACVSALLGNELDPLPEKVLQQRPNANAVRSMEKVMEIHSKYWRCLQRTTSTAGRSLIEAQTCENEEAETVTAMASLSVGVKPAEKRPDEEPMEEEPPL
In short: (§1)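 Recombinant HDAC isoform assays run by a contract lab. Compounds in DMSO, 10-dose IC50 mode, 3-fold serial dilution from 50 μM. Duplicate runs; IC50 from curve fitting.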

BT-549 = test: Growth inhibition of human BT549 cells assessed as cell growth inhibition at 10 uM incubated for 48 hrs by sulforhodamine B assay; type: functional; details: BT-549, 48 h, read-out: GI
NCI-H226 = test: Growth inhibition of human NCI-H226 assessed as cell growth inhibition at 10 uM incubated for 48 hrs by sulforhodamine B assay; type: functional; details: NCI-H226, 48 h, read-out: GI
Malme-3M = test: Growth inhibition of human MALME-3M cells assessed as cell growth inhibition at 10 uM incubated for 48 hrs by sulforhodamine B assay; type: functional; details: read-out: GI
SW-620 = test: Growth inhibition of human SW620 cells assessed as cell growth inhibition at 10 uM incubated for 48 hrs by sulforhodamine B assay; type: functional; details: SW-620, 48 h, read-out: GI
SK-MEL-5 = test: Growth inhibition of human SK-MEL-5 cells assessed as cell growth inhibition at 10 uM incubated for 48 hrs by sulforhodamine B assay; type: functional; details: SK-MEL-5, 48 h, read-out: GI
UACC-257 = test: Growth inhibition of human UACC257 cells assessed as cell growth inhibition at 10 uM incubated for 48 hrs by sulforhodamine B assay; type: functional; details: UACC-257, 48 h, read-out: GI
HCT-116 [5] = test: Antiproliferative activity against human HCT116 assessed as reduction in cell viability measured after 72 hrs using alamar blue based fluorescence method; type: functional; details: HCT-116, 72 h
In short: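 HCT116 and MCF-7 grown in McCoy's 5A with 10% FBS and penicillin/streptomycin at 37 °C, 5% CO2. Cells plated in 96-well format and exposed to drug for 72 h. Alamar blue (1 mM solution) added, incubated 5–6 h, fluorescence read at 530/590 nm.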

Histone deacetylase 3 = Histone deacetylase 3 (Homo sapiens, UniProt O15379); test: Inhibition of HDAC3 (unknown origin) using Fluor de Lys substrate by fluorescence assay relative to control; in short: as §1
Histone deacetylase 3, sequence (O15379 whole entry): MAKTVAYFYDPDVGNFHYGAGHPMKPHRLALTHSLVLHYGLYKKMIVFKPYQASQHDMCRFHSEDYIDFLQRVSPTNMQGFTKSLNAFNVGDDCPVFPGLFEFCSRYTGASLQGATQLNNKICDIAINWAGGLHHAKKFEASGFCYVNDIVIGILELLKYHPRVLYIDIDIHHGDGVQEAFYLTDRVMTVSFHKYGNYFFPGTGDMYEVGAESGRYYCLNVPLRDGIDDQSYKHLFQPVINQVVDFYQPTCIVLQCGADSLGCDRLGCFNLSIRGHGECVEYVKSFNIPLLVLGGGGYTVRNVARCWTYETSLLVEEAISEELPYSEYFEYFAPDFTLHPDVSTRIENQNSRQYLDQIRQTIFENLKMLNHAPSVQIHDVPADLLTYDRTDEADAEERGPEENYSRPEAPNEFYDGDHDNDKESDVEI

CCRF-CEM = test: Growth inhibition of human CCRF-CEM cells assessed as cell growth inhibition at 10 uM incubated for 48 hrs by sulforhodamine B assay; type: functional; details: read-out: GI
A549 = test: Growth inhibition of human A549 cells assessed as cell growth inhibition at 10 uM incubated for 48 hrs by sulforhodamine B assay; type: functional; details: A549, 48 h, read-out: GI
HL-60 = test: Potency index, ratio of IC50 of chidamide to IC50 of test compound against human HL60 cells; type: functional
LOX IMVI = test: Growth inhibition of human LOXIMVI cells assessed as cell growth inhibition at 10 uM incubated for 48 hrs by sulforhodamine B assay; type: functional; details: read-out: GI
HOP-62 = test: Growth inhibition of human HOP62 cells assessed as cell growth inhibition at 10 uM incubated for 48 hrs by sulforhodamine B assay; type: functional; details: HOP-62, 48 h, read-out: GI
SK-OV-3 = test: Growth inhibition of human SKOV3 cells assessed as cell growth inhibition at 10 uM incubated for 48 hrs by sulforhodamine B assay; type: functional; details: SK-OV-3, 48 h, read-out: GI
U-251 = test: Growth inhibition of human U251 cells assessed as cell growth inhibition at 10 uM incubated for 48 hrs by sulforhodamine B assay; type: functional; details: U-251, 48 h, read-out: GI
MDA-MB-231 = test: Growth inhibition of human MDA-MB-231 cells assessed as cell growth inhibition at 10 uM incubated for 48 hrs by sulforhodamine B assay; type: functional; details: MDA-MB-231, 48 h, read-out: GI
M14 = test: Growth inhibition of human M14 cells assessed as cell growth inhibition at 10 uM incubated for 48 hrs by sulforhodamine B assay; type: functional; details: M14, 48 h, read-out: GI
786-0 = test: Growth inhibition of human 786-0 cells assessed as cell growth inhibition at 10 uM incubated for 48 hrs by sulforhodamine B assay; type: functional; details: 786-0, 48 h, read-out: GI
K562 = test: Growth inhibition of human K562 cells assessed as cell growth inhibition at 10 uM incubated for 48 hrs by sulforhodamine B assay; type: functional; details: K562, 48 h, read-out: GI
[6] = biological target: Histone deacetylase 9 (Homo sapiens) (UniProt Q9UKV0); test: Inhibition of HDAC9 (unknown origin) using Fluor de Lys substrate by fluorescence assay relative to control; in short: as §1
Histone deacetylase 9 (Homo sapiens), sequence (Q9UKV0 whole entry): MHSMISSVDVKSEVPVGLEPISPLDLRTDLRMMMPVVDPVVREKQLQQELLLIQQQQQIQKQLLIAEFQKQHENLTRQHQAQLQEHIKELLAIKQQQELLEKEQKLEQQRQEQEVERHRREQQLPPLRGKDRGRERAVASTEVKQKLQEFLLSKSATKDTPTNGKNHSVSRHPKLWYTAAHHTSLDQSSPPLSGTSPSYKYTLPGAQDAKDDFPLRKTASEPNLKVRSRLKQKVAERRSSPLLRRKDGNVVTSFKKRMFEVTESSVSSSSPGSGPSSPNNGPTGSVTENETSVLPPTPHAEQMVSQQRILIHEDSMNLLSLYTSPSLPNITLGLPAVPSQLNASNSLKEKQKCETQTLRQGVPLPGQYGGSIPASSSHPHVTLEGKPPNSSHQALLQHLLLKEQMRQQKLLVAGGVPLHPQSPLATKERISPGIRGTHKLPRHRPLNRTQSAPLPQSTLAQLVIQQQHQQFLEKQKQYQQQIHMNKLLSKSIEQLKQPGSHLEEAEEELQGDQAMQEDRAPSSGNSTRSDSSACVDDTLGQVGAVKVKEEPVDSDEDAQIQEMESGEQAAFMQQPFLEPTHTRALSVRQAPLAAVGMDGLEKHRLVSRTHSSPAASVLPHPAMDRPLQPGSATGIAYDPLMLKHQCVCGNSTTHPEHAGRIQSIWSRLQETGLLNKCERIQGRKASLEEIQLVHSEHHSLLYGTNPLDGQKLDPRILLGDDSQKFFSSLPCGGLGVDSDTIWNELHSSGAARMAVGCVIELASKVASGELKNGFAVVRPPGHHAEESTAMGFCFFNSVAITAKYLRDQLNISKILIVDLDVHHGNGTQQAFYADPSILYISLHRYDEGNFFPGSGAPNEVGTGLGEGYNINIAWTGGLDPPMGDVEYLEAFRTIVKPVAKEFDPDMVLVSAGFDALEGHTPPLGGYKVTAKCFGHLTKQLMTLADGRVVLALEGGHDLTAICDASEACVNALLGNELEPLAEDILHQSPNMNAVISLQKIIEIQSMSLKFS

OVCAR-4 = test: Growth inhibition of human OVCAR4 cells assessed as cell growth inhibition at 10 uM incubated for 48 hrs by sulforhodamine B assay; type: functional; details: OVCAR-4, 48 h, read-out: GI
HT-29 = test: Growth inhibition of human HT-29 cells assessed as cell growth inhibition at 10 uM incubated for 48 hrs by sulforhodamine B assay; type: functional; details: HT-29, 48 h, read-out: GI
MDA-MB-435 = test: Growth inhibition of human MDA-MB-435 cells assessed as cell growth inhibition at 10 uM incubated for 48 hrs by sulforhodamine B assay; type: functional; details: MDA-MB-435, 48 h, read-out: GI
PC-3 = test: Growth inhibition of human PC3 cells assessed as cell growth inhibition at 10 uM incubated for 48 hrs by sulforhodamine B assay; type: functional; details: PC-3, 48 h, read-out: GI

Nc1cc(F)ccc1NC(=O)c1ccc(CNC(=O)/C=C2\NC(=O)c3ccccc32)cc1
inhibition of growth at 10 µM (DU-145): 13% | inhibition of growth at 10 µM (SF-295): 16.2% | AUC(0-inf) [1]: 784 ng·h/mL | inhibition of growth at 10 µM (TK-10): 72.3% | inhibition of growth at 10 µM (HCT-116 [2]): 73.3% | AUC(0-t) [3]: 1710 ng·h/mL | inhibition [4]: inactive | inhibition of growth at 10 µM (BT-549): 6.06% | inhibition of growth at 10 µM (NCI-H226): 30.2% | inhibition of growth at 10 µM (Malme-3M): 52.6% | inhibition of growth at 10 µM (SW-620): 40.1% | inhibition of growth at 10 µM (SK-MEL-5): 34.7% | inhibition of growth at 10 µM (UACC-257): 36.6% | IC50 (HCT-116 [5]): 432 nM | IC50 (Histone deacetylase 3): 112 nM | inhibition of growth at 10 µM (CCRF-CEM): 84.5% | inhibition of growth at 10 µM (A549): 12.2% | Ratio IC50 (HL-60): 5 | inhibition of growth at 10 µM (LOX IMVI): 15.7% | inhibition of growth at 10 µM (HOP-62): 29.9% | inhibition of growth at 10 µM (SK-OV-3): 29.5% | inhibition of growth at 10 µM (U-251): 35.9% | inhibition of growth at 10 µM (MDA-MB-231): 22.4% | inhibition of growth at 10 µM (M14): 29.4% | inhibition of growth at 10 µM (786-0): 7.02% | inhibition of growth at 10 µM (K562): 61.6% | inhibition [6]: inactive | inhibition of growth at 10 µM (OVCAR-4): 21.3% | inhibition of growth at 10 µM (HT-29): 40.4% | inhibition of growth at 10 µM (MDA-MB-435): 28.8% | inhibition of growth at 10 µM (PC-3): 39.4%
